Measured values from PMC2646257 (Journal of medicinal chemistry, 2009).
Several values for one entry are separate records, joined by “and”; a condition that tells them apart may be missing. Identical values can stand only once. Like-named read-outs stand apart in the source and are kept apart here.

Key:
[1] = LC-MS-MS search for metabolites in rat brain, urine and plasma in vivo
Outline: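 Three rats under 1.5% isoflurane received non-radioactive test compound (2.26 ± 0.76 mg) via the penile vein over 9 min, in 0.9 mL saline with 10% ethanol and Cremophor EL or Tween 80. Urethras were clamped; saline 0.1 mL was given i.v. every 30 min. Blood and urine were taken at 60 or 115 min. Brain was homogenized twice in acetonitrile/water and spun at 10,000g for 10 min. Plasma was deproteinized with acetonitrile. Samples were stored at −70 °C and analysed by LC-MS-MS.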

PBR [2] = conditions: cited from earlier work
[3] = mouse; cited from earlier work
[4] = assay type: in vitro ADME, rat; conditions: 30 min
[5] = Emergence of radiometabolites in monkey plasma in vivo; set-up: species or system rhesus monkey
Outline: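 Three male rhesus monkeys (11–15 kg) received i.v. bolus radioligand during four PET scans: three baseline and one pre-block (PBR ligand 3 mg/kg i.v., 24 min before). Arterial blood was drawn periodically from the femoral artery into heparin tubes and centrifuged. Plasma (1 mL) was mixed with acetonitrile (1.5 mL) and centrifuged. Supernatant was analysed by radio-HPLC for % parent and radiometabolites. Plasma concentration was expressed as %SUV.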

[6] = Plasma free fraction, monkey; assay type: in vitro ADME; conditions: two monkeys, one value each (n = 9 and n = 3)
Outline: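 Radioligand was added to plasma and placed on a centrifugal ultrafiltration unit. The unit was spun at 5000g, and all filter-unit components were counted for radioactivity to derive free fraction.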

[7] = Stability in sodium phosphate buffer; assay type: physicochemical; conditions: sodium phosphate buffer (0.15 M, pH 7.4), room temperature
Outline: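 Radioligand was incubated in 0.15 M sodium phosphate buffer, pH 7.4, at room temperature for 2 h and analysed by HPLC.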

PBR [8] = assay: PET imaging in monkeys; assay type: in vivo, rhesus monkey; conditions: monkey
Outline: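 Male rhesus monkeys (11–15 kg) received an i.v. bolus of radioligand (2.76–5.80 mCi; 0.068–0.276 μg/kg) and were scanned up to 300 min. In pre-block, PBR ligand (3 mg/kg i.v.) was given 24 min before radioligand and imaging ran 120 min. In displacement, one monkey received 1.28 mCi, then 3 mg/kg i.v. at 60 min, with 240 min scanning. Uptake was given as %SUV. Images were co-registered with T1 1.5-T MRI.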

[9] = Stability to rat brain homogenate in vitro; assay type: in vitro ADME; conditions: 37 °C, up to 60 min
Outline: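 Excised rat brain (1.70 g) was homogenized in 3 mL saline, spiked with 5 μCi radioligand and incubated at 37 °C. Aliquots (n = 6) were taken periodically up to 60 min into acetonitrile, centrifuged and analysed by radio-HPLC for % parent and radiometabolites. A second brain, homogenized in saline/acetonitrile before spiking, served as reference.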

[10] = Emergence of radiometabolites in rat plasma, brain and urine in vivo
Outline: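 Four rats (277–623 g) were kept under 1.5% isoflurane in oxygen at 37 °C. Two received NCA radioligand i.v. (0.812 or 1.32 mCi; >1.39 Ci/μmol) and were killed at 30 or 95 min. Two received carrier-added radioligand (0.86 or 0.89 mCi; ~0.13 Ci/μmol; saline with 10% ethanol, 5% Tween 80), had 5 mL saline i.p. 30 min before, and were killed at 60 min with urine collected. Plasma was deproteinized. Brain was homogenized on ice in saline/acetonitrile plus water and centrifuged. Analysis was by radio-HPLC.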

[11] = Radiochemical stability of formulated radioligand; assay type: physicochemical; conditions: formulated [^18F]9
[12] = two rats, carrier-added, 60 min

COc1ccc(OC)c(CN(C(=O)CF)c2ccccc2Oc2ccccc2)c1 [compound 9, N-Fluoroacetyl-N-(2,5-dimethoxybenzyl)-2-phenoxyaniline]
unchanged 9 in urine by LC-MS-MS [1]: not detected | unchanged 9 in brain and plasma by LC-MS-MS ([1]; sampled at 115 min after administration): detected | selectivity for PBR (PBR [2]): selective for PBR

COc1ccc(OC[18F])c(CN(C(C)=O)c2cc(F)ccc2Oc2ccccc2)c1 [[^18F]4]
defluorination [3]: rapidly defluorinated

O=C(C[18F])Nc1ccccc1Oc1ccccc1 [[^18F]11, [^18F]2-fluoro-N-(2-phenoxyphenyl)acetamide]
conversion into polar radiometabolite(s) ([4]; rat brain homogenate): > 99.9% | conversion into polar radiometabolite(s) ([4]; rat whole blood): > 99.9%

COc1ccc(OC)c(CN(C(=O)C[18F])c2ccccc2Oc2ccccc2)c1 [[^18F]9, [^18F]N-fluoroacetyl-N-(2,5-dimethoxybenzyl)-2-phenoxyaniline]
time for radiometabolite to reach half of plasma radioactivity ([5]; baseline, the one monkey also studied with pre-block): 24 min | minor radiometabolite, share of total plasma radioactivity ([5]; monkey plasma, all samples except one): ≤ 4% | peak plasma concentration of unchanged [^18F]9, pre-block versus baseline ([5]; monkey, %SUV, same monkey): ~18 fold | time at which plasma is composed equally of radiometabolite and [^18F]9 ([5]; monkey, baseline experiments, n = 3): 31.1 ± 14.7 min | time at which plasma is composed equally of radiometabolite and [^18F]9 ([5]; monkey, pre-block with 1 (3 mg/kg i.v.), 3 mg/kg): 4.0 min and 4 min | minor radiometabolite, share of total plasma radioactivity ([5]; one monkey, one plasma sample at 60 min after injection): 8% | plasma free fraction (fP) [6]: 3.5 ± 0.2% and 1.34 ± 0.1% | time stable in buffer [7]: > 2 h | defluorination (uptake of radioactivity into skull) (PBR [8]; PET images 60-120 min): does not defluorinate significantly | maximal brain uptake (PBR [8]; choroid plexus of fourth ventricle, baseline, n = 4): 371 ± 89 % SUV | proportion of brain radioactivity displaced (PBR [8]; choroid plexus, 1 (3 mg/kg i.v.) given 60 min after [^18F]9): up to 90% | unchanged radioligand after incubation [9]: > 99.2% | [^18F]9 as share of plasma radioactivity ([10]; rat, NCA, mass dose 0.85 μg/kg, 30 min, n = 2): 12.5% | minor radiometabolite, share of total radioactivity ([10]; second rat, NCA, mass dose 3.78 μg/kg): < 5% | minor radiometabolite, share of brain radioactivity [10, 12]: < 5% | minor radiometabolite, share of plasma radioactivity [10, 12]: < 3% | minor radiometabolite, share of urine radioactivity [10, 12]: 9.9 ± 2.2% | time radiochemically stable [11]: at least 4 h
